Data as given in ChEMBL document CHEMBL2424600, “Synthetic polyamines activating autophagy: effects on cancer cell death” (Eur J Med Chem, 2013).
Active and inactive are the calls of the source. No cut-off for these calls is given here.

Columns and labels:
HeLa [1] = assay: Induction of autophagy in human HeLa cells assessed as conversion of LC3-1 protein to LC3-2 protein at 2 uM after 3 hrs by Western blot analysis in presence of N-acetylcysteine; assay type: functional, cell-based
Summary of the method: (§1)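 HeLa treated 3 h with 2 µM in presence or absence of 5 mM NAC; 50 µg protein analysed by Western blot with monoclonal antibody recognising LC3-I (18 kDa) and LC3-II (16 kDa).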

U2OS [2] = assay: Cytotoxicity against human U2OS cells assessed as cell survival after 48 hrs by trypan blue exclusion assay; assay type: functional, cell-based
Summary of the method: (§2)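 Cells exposed 48 h to increasing concentrations in DMSO (0.1% of medium) at 37 °C, 5% CO2. Trypan blue exclusion counts, at least 10 fields per sample, survival as % of viable control cells. IC50 interpolated from dose–response curve; means ± S.E.M. of three to four replicates.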

HeLa [3] = assay: Cytotoxicity against human HeLa cells transfected with Atg5 siRNA assessed as decrease in cell survival at 2 uM after 24 hrs by trypan blue exclusion assay; assay type: functional, cell-based
Summary of the method: (§3)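 HeLa at 50% confluence transfected 24 h with 100 nM (final) Atg5 or control siRNA, then after a further 24 h incubated 24 h ± 2 µM compound. Cell death by trypan blue; acidic vesicle accumulation by acridine orange staining. Atg5 knockdown checked by blot. Triplicate means ± S.E.M.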

HL-60 [4] = assay: Cytotoxicity against human HL60 cells assessed as cell survival after 24 hrs by trypan blue exclusion assay; assay type: functional, cell-based; settings: HL-60, 24 h
Summary of the method: (§4)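 Cells exposed 24 h to increasing concentrations (DMSO vehicle, 0.1% of medium; controls got DMSO) at 37 °C, 5% CO2. Viability by trypan blue exclusion, triplicate samples, at least 10 fields counted each; survival as % of viable cells vs control. IC50 read from dose–response curve as concentration giving 50% survival.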

HT-29 [5] = assay: Cytotoxicity against human HT-29 cells assessed as cell survival after 48 hrs by trypan blue exclusion assay; assay type: functional, cell-based; settings: HT-29, 48 h; summary of the method: as §2
Thymocyte = assay: Cytotoxicity against rat thymocytes assessed as cell survival after 24 hrs by trypan blue exclusion assay; assay type: cell-based; summary of the method: as §4
HeLa [6] = assay: Induction of autophagy in human HeLa cells assessed as appearance of acidic vesicular organelles at 2 uM after 3 hrs by acridine orange staining-based immunofluorescence microscopic analysis; assay type: functional, cell-based
Summary of the method: (§5)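 HeLa treated 3 h with DMSO or 2 µM, with or without 2 h pretreatment with 5 mM NAC; stained with acridine orange and imaged by fluorescence microscopy for cells with orange–red acidic vesicular organelles. Two independent experiments.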

HeLa [7] = assay: Cytotoxicity against human HeLa cells assessed as cell survival after 24 hrs by trypan blue exclusion assay; assay type: functional, cell-based; summary of the method: as §4
HeLa [8] = assay: Disruption of mitochondrial membrane potential in human HeLa cells at 2 uM after 4 hrs by DiOC6/propidium iodide staining-based flow cytometric analysis; assay type: functional
Summary of the method: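 After treatment, HeLa (1 × 10^6 cells/mL) stained with 4 nM DiOC6 for 40 min at 37 °C in the dark, counterstained with 5 µg/mL propidium iodide to exclude dead cells. Flow cytometry with logarithmic amplification, argon laser; mean green fluorescence channel recorded.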

HeLa [9] = assay: Induction of autophagy in human HeLa cells assessed as appearance of vacuoles in cytoplasm containing mitochondrion at 2 uM after 24 hrs by transmission electron microscopic analysis; assay type: functional, cell-based
Summary of the method: (§6)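 HeLa seeded on glass slides at 1.3 × 10^6 cells/well for 24 h, treated 24 h with 2 µM, fixed in 2.5% glutaraldehyde in 0.1 M phosphate buffer 2 h at 4 °C, post-fixed in 1% OsO4 1 h at 4 °C, examined by transmission electron microscopy for cytoplasmic vacuoles.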

HeLa [10] = assay: Induction of apoptosis in human HeLa cells assessed as nuclear fragmentation at 2 uM after 24 hrs by DAPI staining assay; assay type: functional, cell-based
Summary of the method: (§7)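 HeLa treated 24 h with 2 µM, then stained with DAPI and scored for chromatin condensation and nuclear fragmentation/condensation.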

LoVo [11] = assay: Cytotoxicity against human LoVo cells assessed as cell survival after 48 hrs by trypan blue exclusion assay; assay type: functional, cell-based; summary of the method: as §2
[12] = Cytotoxicity against human C-28/I2 cells assessed as cell survival after 24 hrs by trypan blue exclusion assay; assay type: cell-based; settings: C28/I2, 24 h; summary of the method: as §4
[13] = Cytotoxicity against human SH-SY5Y cells assessed as cell survival after 24 hrs by trypan blue exclusion assay; assay type: functional, cell-based; summary of the method: as §4
HeLa [14] = assay: Cytotoxicity against human HeLa cells assessed as decrease in cell survival up to 3 mM after 24 hrs by trypan blue exclusion assay in presence of N-acetylcysteine; assay type: functional, cell-based
Summary of the method: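 HeLa exposed 24 h to the indicated concentrations with or without 5 mM N-acetylcysteine. Survival by trypan blue exclusion relative to control; triplicate means ± S.E.M.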

SAOS-2 [15] = assay: Cytotoxicity against human p53-deficient Saos2 cells assessed as cell survival after 24 hrs by trypan blue exclusion assay; assay type: functional, cell-based; settings: SAOS-2, 24 h; summary of the method: as §4
HeLa [16] = assay: Induction of autophagy in human HeLa cells transfected with Atg5 siRNA assessed as acidic vesicles accumulation at 2 uM after 24 hrs by acridine orange staining-based immunofluorescence microscopic analysis relative to cell transfected with control siRNA; assay type: functional; summary of the method: as §3
HeLa [17] = assay: Induction of apoptosis in human HeLa cells assessed as nuclear condensation at 2 uM after 24 hrs by DAPI staining assay; assay type: functional, cell-based; summary of the method: as §7
HeLa [18] = assay: Induction of intracellular peroxide formation in human HeLa cells at 2 uM after 3 hrs by DCFDA staining-based flow cytometric analysis; assay type: functional, cell-based
Summary of the method: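 HeLa treated 3 h with 2 µM, then loaded with 5 µM DCFDA for 30 min at 37 °C. DCF fluorescence measured by flow cytometry with logarithmic amplification; mean fluorescence channel vs DMSO control.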

HeLa [19] = assay: Induction of autophagy in human HeLa cells assessed as appearance of vacuoles in cytoplasm containing organic materials at 2 uM after 24 hrs by transmission electron microscopic analysis; assay type: functional, cell-based; summary of the method: as §6
SAOS-2 [20] = assay: Cytotoxicity against human p53-deficient Saos2 cells assessed as cell survival after 48 hrs by trypan blue exclusion assay; assay type: functional, cell-based; settings: SAOS-2, 48 h; summary of the method: as §2
HeLa [21] = assay: Cytotoxicity against human HeLa cells assessed as decrease in cell survival at 2 uM after 24 hrs by trypan blue exclusion assay in presence of spermine; assay type: functional, cell-based
Summary of the method: (§8)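 HeLa given 2 µM for 24 h with uptake-modifying conditions: 0.5 mM spermine plus 1 mM aminoguanidine (inhibits serum amine oxidases); 0.1 mM DFMO with 48 h pretreatment; or medium adjusted to pH 6.4 with HCl instead of 7.2. Survival by trypan blue exclusion vs control; triplicate means ± S.E.M.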

HeLa [22] = assay: Cytotoxicity against human HeLa cells assessed as decrease in cell survival at 2 uM after 24 hrs by trypan blue exclusion assay in presence of Z-VADfmk; assay type: functional, cell-based
Summary of the method: (§9)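 HeLa pretreated 2 h with Z-VADfmk (50 µM) or necrostatin-1 (20 µM), then exposed to compound for 24 h. Viability by trypan blue exclusion, survival as % of viable control cells; means ± S.E.M. of three determinations.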

HeLa [23] = assay: Cytotoxicity against human HeLa cells assessed as decrease in cell survival at 2 uM after 24 hrs by trypan blue exclusion assay in presence of DFMO; assay type: functional, cell-based; summary of the method: as §8
HL-60 [24] = assay: Cytotoxicity against human HL60 cells assessed as cell survival after 48 hrs by trypan blue exclusion assay; assay type: functional, cell-based; settings: HL-60, 48 h; summary of the method: as §2
HeLa [25] = assay: Induction of apoptosis in human HeLa cells assessed as increase in caspase 3/7 activity at 2 uM after 24 hrs by DEVD-based fluorometric analysis; assay type: functional, cell-based
Summary of the method: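 HeLa treated 24 h with 25 µM DENSPM (positive control) or the indicated concentrations of compound; DEVDase (caspase 3/7) activity measured. Means ± S.E.M. of three replicates vs control.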

HeLa [26] = assay: Induction of autophagy in human HeLa cells assessed as conversion of LC3-1 protein to LC3-2 protein at 2 uM after 3 hrs by Western blot analysis; assay type: functional, cell-based; summary of the method: as §1
U2OS [27] = assay: Cytotoxicity against human U2OS cells assessed as cell survival after 24 hrs by trypan blue exclusion assay; assay type: functional, cell-based; summary of the method: as §4
HeLa [28] = assay: Induction of autophagy in human HeLa cells assessed as appearance of acidic vesicular organelles at 2 uM after 3 hrs by acridine orange staining-based immunofluorescence microscopic analysis in presence of N-acetylcysteine; assay type: functional, cell-based; summary of the method: as §5
HeLa [29] = assay: Induction of autophagy in human HeLa cells assessed as conversion of LC3-1 protein to LC3-2 protein at 2 uM after 3 hrs by Western blot analysis in presence of bafilomycin A; assay type: functional, cell-based
[30] = Cytotoxicity against human SH-SY5Y cells assessed as cell survival after 48 hrs by trypan blue exclusion assay; assay type: functional, cell-based; summary of the method: as §2
HT-29 [31] = assay: Cytotoxicity against human HT-29 cells assessed as cell survival after 24 hrs by trypan blue exclusion assay; assay type: functional, cell-based; settings: HT-29, 24 h; summary of the method: as §4
HeLa [32] = assay: Cytotoxicity against human HeLa cells assessed as decrease in cell survival at 2 uM after 24 hrs at pH 6.4 by trypan blue exclusion assay; assay type: functional, cell-based; summary of the method: as §8
HeLa [33] = assay: Cytotoxicity against human HeLa cells assessed as cell survival after 48 hrs by trypan blue exclusion assay; assay type: functional, cell-based; summary of the method: as §2
HeLa [34] = assay: Cytotoxicity against human HeLa cells assessed as decrease in cell survival at 2 uM after 24 hrs by trypan blue exclusion assay in presence of necrostatin-1; assay type: functional, cell-based; summary of the method: as §9
LoVo [35] = assay: Cytotoxicity against human LoVo cells assessed as cell survival after 24 hrs by trypan blue exclusion assay; assay type: functional, cell-based; summary of the method: as §4
HeLa [36] = assay: Induction of apoptosis in human HeLa cells assessed as chromatin condensation at 2 uM after 24 hrs by DAPI staining assay; assay type: functional, cell-based; summary of the method: as §7
HeLa [37] = assay: Cytotoxicity against human HeLa cells assessed as decrease in cell survival at 2 uM after 24 hrs by trypan blue exclusion assay relative to control; assay type: functional; settings: read-out: Survival
Summary of the method: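 HeLa cells grown in EMEM with 10% FBS, 1% glutamine, 1% nonessential amino acids, 1 mM pyruvate and antibiotics at 37 °C in 5% CO2. Compound added from DMSO stock (DMSO 0.1% of volume; controls got DMSO only) and exposed 24 h. Viability read by trypan blue exclusion in triplicate samples, at least 10 fields counted. Survival given as % viable cells versus control.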

HeLa [38] = assay: Induction of autophagy in human HeLa cells assessed as acidic vesicles accumulation at 20 uM after 3 hrs by acridine orange staining-based immunofluorescence microscopic analysis; assay type: functional, cell-based
Summary of the method: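 HeLa incubated 3 h with 20 µM compound; acidic vesicle accumulation scored after acridine orange staining. Triplicate means ± S.E.M.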

c1ccc(C(CNCCCCCCNCCCCCCCCCCCCNCCCCCCNCC(c2ccccc2)c2ccccc2)c2ccccc2)cc1
Activity (HeLa [1]): inactive
IC50 (U2OS [2]): 400 nM
Activity (HeLa [3]): Active
IC50 (HL-60 [4]): 1900 nM
IC50 (HT-29 [5]): 1100 nM
IC50 (Thymocyte): 6800 nM
Activity (HeLa [6]): Active
IC50 (HeLa [7]): 1600 nM
Activity (HeLa [8]): >50%
Activity (HeLa [9]): Active
Activity (HeLa [10]): inactive
IC50 (LoVo [11]): 800 nM
IC50 [12]: 4300 nM
IC50 [13]: 2800 nM
Activity (HeLa [14]): inactive
IC50 (SAOS-2 [15]): 900 nM
Activity (HeLa [16]): inactive
Activity (HeLa [17]): inactive
Activity (HeLa [18]): Active
Activity (HeLa [19]): Active
IC50 (SAOS-2 [20]): 300 nM
Activity (HeLa [21]): Active
Activity (HeLa [22]): Active
Activity (HeLa [23]): Active
IC50 (HL-60 [24]): 700 nM
Activity (HeLa [25]): inactive
Activity (HeLa [26]): Active
IC50 (U2OS [27]): 1100 nM
Activity (HeLa [28]): inactive
Activity (HeLa [29]): Active
IC50 [30]: 900 nM
IC50 (HT-29 [31]): 2400 nM
Activity (HeLa [32]): inactive
IC50 (HeLa [33]): 600 nM
Activity (HeLa [34]): Active
IC50 (LoVo [35]): 2000 nM
Activity (HeLa [36]): inactive
viability at 2 µM (HeLa [37]): 50%

COc1ccccc1CNCCCCCCNCCCCCCCCCCCCNCCCCCCNCc1ccccc1OC
IC50 (Thymocyte): > 100000 nM
IC50 (HeLa [7]): 21000 nM
IC50 [12]: 77000 nM
Activity (HeLa [38]): Active

c1ccc(C(CNCCCCCCNCCCCCCCCNCCCCCCNCC(c2ccccc2)c2ccccc2)c2ccccc2)cc1
IC50 (Thymocyte): 82000 nM
IC50 (HeLa [7]): 18000 nM
IC50 [12]: 60000 nM
Activity (HeLa [38]): Active
